Type in all cases: functional
One test concerns HeLa. The experiment in a line: Cytostatic activity against HeLa cells. To be noted: Homo sapiens, read-out: ED50 (the source's name). The method in brief:
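HeLa cells at 10⁵ cells/mL in minimal Eagle's medium with 10% fetal calf serum, left 2–3 h at 37 °C in Leighton tubes to attach. Compound added as suspension in sterile saline with 0.05% Tween 80, 10% of final volume. Incubated 72 h at 37 °C. Growth from cell protein by Oyama–Eagle colorimetry; ED50 in μg/mL. 6-Mercaptopurine positive control.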

In test [1] the test system is Mus musculus. As to the kind of experiment: Number of cures on day 30 in mice bearing ECA tumor at 25 mg/kg. Put shortly: (§1)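 Ehrlich ascites carcinoma, about 5 × 10⁵ cells ip from a 7-day donor, in female ICR Swiss mice of 19–22 g. Nine ip doses at 24-h intervals from 24 h post-implant, in saline with 0.05% Tween 80, 0.4 mL. Groups of 7 treated, 30 controls; NCI protocols 1100/1200. Cures are survivors on day 30. 5-Fluorouracil 20 mg/kg/injection reference.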

For test [2], the system named is Mus musculus. The experiment in a line: Percent increase in median survival time of treated mice compared with controls at 50 mg/kg. Put shortly: (§2)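 Ehrlich carcinoma ascites in female ICR Swiss mice (19–22 g), about 5 × 10⁵ cells ip, per NCI protocols 1100/1200. From 24 h after implant, nine daily ip doses in saline with 0.05% Tween 80 (0.4 mL). Groups of 7 treated and 30 controls; 5-fluorouracil 20 (mg/kg)/injection as positive control. T/C × 100 taken from median survival time against controls; evaluation on day 30.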

For test [3], the system named is Mus musculus. The experiment in a line: Number of cures on day 30 in mice bearing ECA tumor at 12.5 mg/kg. The method in brief:
as §1

Test [4] has as its system Mus musculus. The experiment in a line: Number of survivors on day 5 to that of number(7) of mice at 50 mg/kg ip in mice bearing ECA tumor was determined. To be noted: route intraperitoneal. Put shortly: (§3)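 Female ICR Swiss mice (19–22 g) given about 5 × 10⁵ Ehrlich ascites carcinoma cells ip from a 7-day donor tumour. Starting 24 h later, nine ip doses at 24-h intervals, suspended in 0.9% NaCl with 0.05% Tween 80, 0.4 mL per injection. Groups of 7 treated and 30 controls. Read-out is survivors on day 5 over mice started.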

The subject of test [5] is Mus musculus. As to the kind of experiment: Difference in weight on day 5 in mice bearing ECA tumor at 50 mg/kg. Put shortly: (§4)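 Female ICR Swiss mice, 19–22 g, given about 5 × 10⁵ Ehrlich ascites cells ip from a 7-day donor. Starting 24 h later, nine daily ip doses suspended in 0.9% NaCl with 0.05% Tween 80, 0.4 mL. Groups of 7 treated, 30 controls, per NCI protocols 1100/1200. Value is weight difference (g) between test and control animals.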

Test [6] has as its system Mus musculus. The experiment in a line: Number of survivors on day 5 to that of number(7) of mice at 25 mg/kg ip in mice bearing ECA tumor was determined. To be noted: route intraperitoneal. The method in brief:
as §3

The subject of test [7] is Mus musculus. The experiment in a line: Number of cures on day 30 in mice bearing ECA tumor at 50 mg/kg. Put shortly: as §1
Test [8] concerns Mus musculus. The experiment in a line: Number of survivors on day 5 to that of number(7) of mice at 12.5 mg/kg ip in mice bearing ECA tumor was determined. To be noted: route intraperitoneal. Put shortly: as §3
In test [9] the test system is Mus musculus. As to the kind of experiment: Difference in weight on day 5 in mice bearing ECA tumor at 12.5 mg/kg. The method in brief:
as §4

Test [10] concerns Mus musculus. As to the kind of experiment: Difference in weight on day 5 in mice bearing ECA tumor at 25 mg/kg. The method in brief:
as §4

In test [11] the test system is Mus musculus. The experiment in a line: Percent increase in median survival time of treated mice compared with controls at 25 mg/kg. The method in brief:
as §2

For test [12], the system named is Mus musculus. As to the kind of experiment: Percent increase in median survival time of treated mice compared with controls at 12.5 mg/kg. Put shortly: as §2

Converted amounts (≈) assume the structure as drawn.

For `CCOC(=O)c1cc(CCl)[nH]n1`, the EC50 with HeLa is above 100 µg/mL.

On to `NC(=O)c1cc(CCl)[nH]n1`, for which, in the test with HeLa, the EC50 is above 100 µg/mL.

Regarding `CC(=O)OC[C@H]1O[C@@H](n2nc(CCl)cc2C(N)=O)[C@H](OC(C)=O)[C@@H]1OC(C)=O`, the EC50 in the test with HeLa turned out to be 26 µg/mL (≈ 62.2 µM).

For `CCOC(=O)c1cc(CCl)nn1[C@@H]1O[C@H](COC(C)=O)[C@@H](OC(C)=O)[C@H]1OC(C)=O`, the EC50 in the test with HeLa was found to be 32 µg/mL (≈ 71.6 µM).

With `CC(=O)OC[C@H]1O[C@@H](n2nc(C(N)=O)cc2CCl)[C@H](OC(C)=O)[C@@H]1OC(C)=O`, the EC50 in the test with HeLa turned out to be 12 µg/mL (≈ 28.7 µM).

On to `CC(=O)OC[C@H]1O[C@@H](n2nc(C(N)=O)cc2CI)[C@H](OC(C)=O)[C@@H]1OC(C)=O`, for which the Cures in the test with Mus musculus [1] was determined as 4; in the test with Mus musculus [3], 2; with Mus musculus [7] it was 1. Moreover, the T/C (commonly the ratio of treated to control) worked out at 100% in the test with Mus musculus [2], 141% in the test with Mus musculus [11] and 121% in the test on Mus musculus [12]. The Survivors with Mus musculus [4], with Mus musculus [6] and in the test with Mus musculus [8] was 7 throughout. For the same molecule, the Weight difference in the test with Mus musculus [5] is on record as -0.5; with Mus musculus [9], 0.3; in the test with Mus musculus [10], -0.25. The EC50 with HeLa came out at 2 µg/mL (≈ 3.93 µM).

As to `CCOC(=O)c1cc(CI)nn1[C@@H]1O[C@H](COC(C)=O)[C@@H](OC(C)=O)[C@H]1OC(C)=O`, the EC50 with HeLa came to 5.5 µg/mL (≈ 10.2 µM).

With `CC(=O)OC[C@H]1O[C@@H](n2nc(CI)cc2C(N)=O)[C@H](OC(C)=O)[C@@H]1OC(C)=O`, the values for the Cures with Mus musculus [1] and with Mus musculus [3] were 4 and 2, respectively. The molecule also returned a T/C % in the test with Mus musculus [2] of 63%. Moreover, the Survivors in the test on Mus musculus [4], in the test with Mus musculus [6] and with Mus musculus [8] was 7 in each case. For the same molecule, the Weight difference was -0.6 in the test on Mus musculus [5], -0.6 in the test on Mus musculus [9] and -0.4 in the test with Mus musculus [10]. Besides, the EC50 in the test on HeLa is 1.5 µg/mL (≈ 2.95 µM). The figures for the T/C with Mus musculus [11] and in the test with Mus musculus [12] were 158% and 131%, respectively.

On to `CCOC(=O)c1cc(CCl)nn1C1O[C@@H](COC(C)=O)[C@H](OC(C)=O)[C@@H](OC(C)=O)[C@@H]1OC(C)=O` (some centres not stated), for which, in the test on HeLa, the EC50 turned out to be 40 µg/mL (≈ 77.1 µM).

Regarding `CCOC(=O)c1cc(CI)[nH]n1`, the EC50 in the test with HeLa is above 100 µg/mL.

For `CC(=O)OC[C@@H]1OC(n2nc(CCl)cc2C(N)=O)[C@@H](OC(C)=O)[C@H](OC(C)=O)[C@H]1OC(C)=O` (some centres not stated), in the test on HeLa, the EC50 came out at 18 µg/mL (≈ 36.7 µM).

On to `NC(=O)c1cc(CI)[nH]n1`, for which the EC50 with HeLa was above 100 µg/mL.

For the molecule `CC(=O)OC[C@H]1OC(n2nc(CCl)cc2C(N)=O)[C@H](OC(C)=O)[C@@H](OC(C)=O)[C@@H]1OC(C)=O` (some centres not stated), the EC50 in the test with HeLa was found to be 12 µg/mL (≈ 24.5 µM).

On to `CCOC(=O)c1cc(CCl)nn1C1O[C@H](COC(C)=O)[C@@H](OC(C)=O)[C@H](OC(C)=O)[C@H]1OC(C)=O` (some centres not stated), for which, in the test with HeLa, the EC50 was above 100 µg/mL.

For `CCOC(=O)c1cc(CI)nn1C1O[C@@H](COC(C)=O)[C@H](OC(C)=O)[C@@H](OC(C)=O)[C@@H]1OC(C)=O` (some centres not stated), the EC50 with HeLa was 2.5 µg/mL (≈ 4.1 µM).

Take `CC(=O)OC[C@@H]1OC(n2nc(CI)cc2C(N)=O)[C@@H](OC(C)=O)[C@H](OC(C)=O)[C@H]1OC(C)=O` (some centres not stated): the Cures in the test with Mus musculus [1] is recorded as 1; with Mus musculus [7] it was 4. Besides, the T/C in the test with Mus musculus [2] was determined as 176%; in the test on Mus musculus [11], 105%. Moreover, the Survivors with Mus musculus [4] and with Mus musculus [6] was 7 in each case. In addition, the Weight difference is -0.3 in the test on Mus musculus [5] and -0.1 with Mus musculus [10]. Besides, in the test on HeLa, the EC50 is 2 µg/mL (≈ 3.44 µM).

For the origin of these results see ChEMBL document CHEMBL1121454, “Alkylating nucleosides. 4. Synthesis and cytostatic activity of chloro- and iodomethylpyrazole nucleosides” (1980).
